The record followed here is ChEMBL document CHEMBL4261504, “Identification of steroid-like natural products as antiplasmodial agents by 2D and 3D similarity-based virtual screening” (Medchemcomm, 2017).

Each structure is given as a SMILES string.

In one data set the test system is Plasmodium falciparum. As to the kind of experiment: Antimalarial activity against Plasmodium falciparum NF54 infected in human erythrocytes assessed as reduction in [3H]hypoxanthine incorporation preincubated for 48 hrs followed by [3H]hypoxanthine addition measured after 24 hrs by liquid scintillation counting. Format: functional, organism-based. In outline: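 Chloroquine-sensitive P. falciparum NF54 was tested in a modified [3H]hypoxanthine incorporation assay. Test compounds were run up to 20 μM, and fusidic acid was tested above that. Chloroquine, artesunate and fusidic acid served as positive controls. Compound purity was ≥95%. IC50 is the mean of at least 2 independent experiments.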

The subject of the next data set is CHO. As to the kind of experiment: Cytotoxicity against CHO cells by MTT assay. Format: cell-based. The settings on record: Cricetulus griseus. In outline: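 Mammalian Chinese hamster ovary (CHO) cell line, with emetine as the positive control. Test samples were of ≥95% purity. Cytotoxicity is reported as IC50.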
Background: Tetrazolium dyes change colour on reduction, which living cells bring about.

Data set [1] in a line: Selectivity index, ratio of IC50 for CHO cells to IC50 for Plasmodium falciparum NF54 infected in human erythrocytes. Format: toxicity, cell-based. The settings on record: Chinese hamster, read-out: Ratio IC50. In outline: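 SI was calculated as the IC50 against Chinese hamster ovary (CHO) cells divided by the IC50 against P. falciparum NF54. The NF54 value came from the [3H]hypoxanthine incorporation assay. Emetine was the positive control for CHO cytotoxicity.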

Take `CC(=O)[C@@]12O[C@@H]1C[C@H]1[C@H]3CC=C4[C@@H](CC[C@@H](O)C4(C)C)[C@]3(C)C(=O)C[C@@]12C`: the IC50 in the data set with Plasmodium falciparum is over 20 µM.

For the molecule `COC(=O)CC[C@@H](C)[C@H]1CC[C@@H]2[C@H]3[C@H](OC(C)=O)C[C@H]4C[C@H](OC(C)=O)CC[C@]4(C)[C@H]3C[C@H](OC(C)=O)[C@@]21C`, the IC50 is 3.45 µM in the data set on Plasmodium falciparum and 141 µM in the data set with CHO. The selectivity ratio in data set [1] turned out to be 40.9. As for `CC(=O)O[C@H]1CC[C@@]2(C)C(=CC[C@@H]3[C@H]4CCC[C@@]4(C)CC[C@H]32)C1`, the IC50 in the data set on Plasmodium falciparum is over 20 µM. `CC(=O)O[C@H]1CC[C@]2(C)[C@H]3CC[C@@]4(C)[C@H](CC[C@@H]4[C@H](C)CCCC(C)C)[C@@H]3C[C@@H](O)[C@]2(O)C1`: the IC50 in the data set with Plasmodium falciparum was over 20 µM. The same measure, in the same setting: next, `CC(=O)O[C@H]1CC[C@@H]2[C@H]3CC[C@@]4(O)[C@H](CCC[C@@H]4O)[C@H]3CC[C@]12C`: over 20 µM; `CC(C)CCC[C@@H](C)[C@H]1CC[C@@H]2[C@@H]3C[C@H](O)[C@]4(O)C(=O)CCC[C@]4(C)[C@H]3CC[C@@]21C`: over 20 µM; `CC[C@H]1CC[C@@]2(C)[C@H]3C[C@H]4O[C@@]45[C@@H](CC[C@@H](O)C5(C)C)[C@@H]3C(=O)C[C@@]12C`: over 20 µM.

With `CC(=O)O[C@H]1C[C@@H](O)[C@]2(O)CC[C@@H]3[C@H]4CC[C@H]([C@H](C)CCCC(C)C)[C@@]4(C)CC[C@@H]3[C@@]2(C)C1`, the IC50 in the data set on Plasmodium falciparum is 13.1 µM. In the case of `CC(=O)OC[C@@]12C(=O)C[C@@]3(C)[C@H](C(C)=O)CC[C@@]3(C)[C@@H]1C[C@H]1O[C@@]13[C@H]2CC[C@@H](OC(C)=O)C3(C)C`, the IC50 with Plasmodium falciparum was over 20 µM. Same read-out and setting: the same measure for `COc1ccc2c(c1)CC[C@@H]1[C@@H]2CC[C@]2(C)C3(CC[C@@]12C=O)SCCS3`: over 20 µM. On the same count and under the same terms, next, `CC(=O)O[C@H]1C[C@@H]2[C@H]3CC[C@H]([C@H](C)CCCC(C)C)[C@@]3(C)CC[C@@H]2[C@@]2(C)CCC[C@@H](O)[C@]12O`: over 20 µM; `CC(=O)O[C@@H]1CC[C@]2(C)[C@H]3CC[C@@]4(C)[C@@H]([C@@H](C)CCCC(C)C)CC[C@H]4[C@@H]3CC[C@@]2(O)[C@@H]1O`: over 20 µM. Same read-out and setting: the same measure for `CC(=O)O[C@H]1C(=O)C[C@@H]2C(=CC[C@H]3[C@@]2(C)C(=O)C[C@]2(C)C(C(C)=O)=CC[C@@]32C)C1(C)C`: 19.8 µM; for `C[C@@H]1CC[C@@]2(OC1)O[C@H]1C[C@H]3[C@@H]4CC[C@H]5C[C@@H](O)CC[C@]5(C)C4=CC(=O)[C@]3(C)[C@H]1[C@@H]2C`: over 20 µM. In the case of `CC(=O)O[C@H]1CC[C@@H]2[C@@H]3C[C@H](OC(C)=O)[C@@]45O[C@@H]4CCC[C@]5(C)[C@H]3CC[C@]12C`, in the data set with Plasmodium falciparum, the IC50 is over 20 µM.

On to `CC(=O)O[C@@H]1C[C@@]2(C)[C@@H]3CC=C4[C@@H](CC(=O)C4(C)C)[C@]3(C)C(=O)C[C@]2(C)[C@H]1C(C)=O`, for which the IC50 in the data set on Plasmodium falciparum was over 20 µM.

For `CC(=O)O[C@H]1CC[C@@H]2[C@H]3C[C@@H](O)[C@@]4(O)CCCC[C@H]4[C@@H]3CC[C@]12C`, the IC50 in the data set on Plasmodium falciparum is over 20 µM.

For the molecule `COc1ccc2c(c1)CC[C@@H]1[C@H]3[C@H](OCc4ccccc4)CC4(OCCO4)[C@H]3CC[C@@H]21`, the IC50 in the data set on Plasmodium falciparum amounted to 7 µM. Consider `COc1ccc2c(c1)CC[C@H]1[C@@H]2CC[C@@]2(C)[C@]13C=C[C@@]2(C(C)=O)[C@@H](S(=O)(=O)c1ccccc1)C3`, for which the IC50 in the data set with Plasmodium falciparum is over 20 µM. Take `CC(=O)OC(C)(C)/C=C/C(=O)[C@](C)(O)[C@H]1[C@@H](O)C[C@@]2(C)[C@@H]3CC=C4[C@@H](CC[C@H](O)C4(C)C)[C@]3(CO)C(=O)C[C@]12C`: the half-inhibitory concentration (IC50) is 1.76 µM in the data set on Plasmodium falciparum and 8.51 µM in the data set with CHO. Also, in data set [1], the selectivity ratio was found to be 4.83. Consider `CC1(C)CCC[C@H]2[C@]3(C)CC[C@]4(C)CCC[C@H]4[C@H]3C[C@@H](O)[C@@]21O`, for which, in the data set with Plasmodium falciparum, the IC50 stood at 15.8 µM. Still for that read-out and setting: the same measure for `CC(=O)O[C@@H]1C[C@H]2[C@@](C)(C(=O)C[C@]3(C)[C@@H](C(C)=O)CC[C@@]23C)[C@@H]2CCC(=O)C(C)(C)[C@@]12O`: over 20 µM.

Turning to `CC(=O)OC(C)(C)/C=C/C(=O)[C@](C)(O)[C@H]1[C@H](O)C[C@@]2(C)[C@@H]3CC=C4[C@@H](C[C@H](O)C(=O)C4(C)C)[C@]3(C)C(=O)C[C@]12C`, the IC50 with Plasmodium falciparum came out at 1.39 µM; in the data set on CHO, 1.99 µM. Besides, the selectivity ratio in data set [1] came out at 1.43.

For `C[C@H]1[C@H](OC(=O)CCC(=O)O)O[C@@H]2O[C@@]3(C)CC[C@H]4[C@H](C)CC[C@@H]1[C@@]24OO3` [ARTESUNATE], the IC50 with Plasmodium falciparum came to 0.004 µM. `C[C@H](CCC(=O)O)[C@H]1CC[C@H]2[C@@H]3[C@H](O)C[C@@H]4C[C@H](O)CC[C@]4(C)[C@H]3C[C@H](O)[C@]12C` [CHOLIC ACID]: the IC50 in the data set with Plasmodium falciparum is over 20 µM. For `CC(=O)OC(C)(C)/C=C/C(=O)[C@](C)(O)[C@H]1[C@H](O)C[C@@]2(C)[C@@H]3CC=C4[C@@H](C[C@H](O)C(=O)C4(C)C)[C@]3(CO)C(=O)C[C@]12C` [CUCURBITACIN A], the IC50 in the data set on Plasmodium falciparum is 2.92 µM; with CHO, 55.2 µM. Further, in data set [1], the selectivity ratio is 18.9.

For the molecule `C[C@@H]1CC[C@@]2(OC1)O[C@H]1C[C@H]3[C@@H]4CC=C5C[C@@H](O)CC[C@]5(C)[C@H]4CC[C@]3(C)[C@H]1[C@@H]2C` [DISOGENIN], the IC50 in the data set with Plasmodium falciparum was over 20 µM.

In the case of `CC(=O)O[C@H]1C[C@@]2(C)[C@@H](C[C@@H](O)[C@H]3[C@@]4(C)CC[C@@H](O)[C@@H](C)[C@@H]4CC[C@@]32C)/C1=C(\CCC=C(C)C)C(=O)O` [FUSIDIC ACID], the IC50 in the data set with CHO came out at 194 µM.

One may read the IC50 as the concentration that inhibits the measured activity by half.
